From ChEMBL document CHEMBL1153836, “Effects of human immunodeficiency virus protease inhibitors on the intestinal absorption of tenofovir disoproxil fumarate in vitro” (Antimicrob Agents Chemother, 2007)
The source made the active and inactive calls. The calls are words filed in the database; no cut-off is given here.

Key:
[1] = tested on: Homo sapiens; experiment: Effect on tenofovir disoproxil fumarate metabolism in ritonavir booster drug treated healthy human assessed as change in plasma Cmin of tenofovir at 1000 mg, po, BID co-administered with 300 mg once daily dose of tenofovir disoproxil fumarate; assay type: ADME, organism-based; conditions: in vivo
[2] = tested on: Caco-2; experiment: Increase in P-glycoprotein-mediated tenofovir disoproxil fumarate permeation from apical to basolateral side of human Caco-2 cells at 20 uM; assay type: cell-based
Outline: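 Caco-2 monolayers were preincubated 30 min with 20 µM PI in transport buffer, then given fresh buffer with inhibitor plus TDF on the apical side. […] Duplicates; mean ± SD of three independent experiments.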

[3] = species on record: Homo sapiens; experiment: Inhibition of esterase mediated-hydrolysis of tenofovir disoproxil fumarate in human intestinal sub cellular fraction S9 at 2 uM after 30 mins
Outline: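 Reactions were stopped at 30 and 60 min with 67% acetonitrile, and TDF was measured by LC/MS/MS. Degradation rate came from a single-exponential fit, expressed as percent inhibition versus DMSO. Duplicates; three to six independent experiments.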

[4] = tested on: Homo sapiens; experiment: Effect on tenofovir disoproxil fumarate metabolism in ritonavir booster drug treated healthy human assessed as change in plasma AUC of tenofovir at 1000 mg, po, BID co-administered with 300 mg once daily dose of tenofovir disoproxil fumarate; assay type: ADME, organism-based; conditions: in vivo
[5] = biological target: ATP-dependent translocase ABCB1 (Homo sapiens, UniProt P08183); experiment: Inhibition of human MDR1-dependent accumulation of calcein-AM expressed in MDCK2 cells; assay type: cell-based, MDCK-II; conditions: for Activity: human, mdck-ii
ATP-dependent translocase ABCB1, sequence (P08183 whole entry): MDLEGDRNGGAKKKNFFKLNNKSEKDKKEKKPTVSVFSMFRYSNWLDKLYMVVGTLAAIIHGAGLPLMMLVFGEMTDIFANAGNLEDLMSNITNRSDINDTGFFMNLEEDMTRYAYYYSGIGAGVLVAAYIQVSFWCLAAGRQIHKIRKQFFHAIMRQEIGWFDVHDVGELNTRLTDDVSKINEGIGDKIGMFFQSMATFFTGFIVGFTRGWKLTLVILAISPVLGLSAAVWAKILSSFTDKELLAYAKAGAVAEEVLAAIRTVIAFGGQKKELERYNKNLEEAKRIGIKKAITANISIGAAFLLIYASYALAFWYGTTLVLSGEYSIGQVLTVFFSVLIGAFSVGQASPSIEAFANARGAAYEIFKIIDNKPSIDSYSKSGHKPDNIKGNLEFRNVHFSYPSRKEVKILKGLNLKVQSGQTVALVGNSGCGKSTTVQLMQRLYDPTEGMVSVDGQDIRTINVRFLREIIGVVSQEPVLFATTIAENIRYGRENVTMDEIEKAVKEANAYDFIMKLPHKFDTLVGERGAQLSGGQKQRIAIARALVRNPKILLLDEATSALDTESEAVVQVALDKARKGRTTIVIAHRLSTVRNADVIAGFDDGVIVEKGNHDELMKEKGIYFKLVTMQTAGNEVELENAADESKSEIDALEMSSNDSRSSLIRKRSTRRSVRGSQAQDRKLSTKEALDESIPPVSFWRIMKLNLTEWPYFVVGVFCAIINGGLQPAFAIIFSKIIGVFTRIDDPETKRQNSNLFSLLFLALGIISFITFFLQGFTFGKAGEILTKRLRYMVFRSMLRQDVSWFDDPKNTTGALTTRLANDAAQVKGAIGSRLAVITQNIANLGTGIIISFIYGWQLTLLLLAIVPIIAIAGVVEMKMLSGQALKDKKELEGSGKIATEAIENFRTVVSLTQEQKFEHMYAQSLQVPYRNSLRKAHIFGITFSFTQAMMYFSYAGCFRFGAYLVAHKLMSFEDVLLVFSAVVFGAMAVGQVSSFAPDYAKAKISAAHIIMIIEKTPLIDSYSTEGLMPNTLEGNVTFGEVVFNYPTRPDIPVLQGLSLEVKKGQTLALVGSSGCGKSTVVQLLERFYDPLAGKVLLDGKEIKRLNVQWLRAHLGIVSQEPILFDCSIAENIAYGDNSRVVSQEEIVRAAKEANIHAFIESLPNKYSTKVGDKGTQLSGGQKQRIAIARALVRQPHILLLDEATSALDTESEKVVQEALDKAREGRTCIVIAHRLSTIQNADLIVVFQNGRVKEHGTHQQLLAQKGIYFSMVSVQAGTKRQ
Outline: (§1)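 Parental and MDR1-transfected MDCKII cells received calcein-AM together with PI (seven twofold dilutions from 50 µM, no serum proteins). Intracellular calcein fluorescence was read in a 96-well format. Percent increase in fluorescence was fitted to a hyperbolic curve for IC50. Duplicates; 3–10 independent assays.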

[6] = tested on: Homo sapiens; experiment: Effect on tenofovir disoproxil fumarate metabolism in ritonavir booster drug treated healthy human assessed as change in plasma Cmax of tenofovir at 1000 mg, po, BID co-administered with 300 mg once daily dose of tenofovir disoproxil fumarate; assay type: ADME, organism-based; conditions: in vivo
[7] = biological target: T1, MDR1 (ABCB1, P-glycoprotein) (Homo sapiens, UniProt P08183); experiment: Inhibition of human MDR1-dependent accumulation of calcein-AM expressed in MDCK2 cells at 50 uM; assay type: cell-based, MDCK-II; parameters: activity at 50 µM: scale not given: the % may be the effect or the level left; conditions: MDCK2 cells expressing human MDR1, probe calcein-AM; outline: as §1
T1 sequence (P08183 whole entry): as above

[8] = tested on: Homo sapiens; experiment: Effect on tenofovir disoproxil fumarate metabolism in ritonavir booster drug treated healthy human assessed as change in plasma Cmin of tenofovir at 300 mg, po, BID co-administered with 300 mg once daily dose of tenofovir disoproxil fumarate; assay type: ADME, organism-based; conditions: in vivo
[9] = tested on: Homo sapiens; experiment: Effect on tenofovir disoproxil fumarate metabolism in ritonavir booster drug treated healthy human assessed as change in plasma AUC of tenofovir at 300 mg, po, BID co-administered with 300 mg once daily dose of tenofovir disoproxil fumarate; assay type: ADME, organism-based; conditions: in vivo
[10] = tested on: Homo sapiens; experiment: Effect on tenofovir disoproxil fumarate metabolism in ritonavir booster drug treated healthy human assessed as change in plasma Cmax of tenofovir at 300 mg, po, BID co-administered with 300 mg once daily dose of tenofovir disoproxil fumarate; assay type: ADME, organism-based; conditions: in vivo
[11] = tested on: Homo sapiens; experiment: Effect on tenofovir disoproxil fumarate metabolism in ritonavir booster drug treated healthy human assessed as change in plasma Cmax of tenofovir at 500 mg, po, BID co-administered with 300 mg once daily dose of tenofovir disoproxil fumarate; assay type: ADME, organism-based; conditions: in vivo
[12] = tested on: Homo sapiens; experiment: Effect on tenofovir disoproxil fumarate metabolism in ritonavir booster drug treated healthy human assessed as change in plasma Cmax of tenofovir at 750 mg, po, BID co-administered with 300 mg once daily dose of tenofovir disoproxil fumarate; assay type: ADME, organism-based; conditions: in vivo
[13] = tested on: Homo sapiens; experiment: Effect on tenofovir disoproxil fumarate metabolism in ritonavir booster drug treated healthy human assessed as change in plasma Cmax of tenofovir at 800 mg, po, TID co-administered with 300 mg once daily dose of tenofovir disoproxil fumarate; assay type: ADME, organism-based; conditions: in vivo
[14] = biological target: T1, MDR1 (ABCB1, P-glycoprotein); experiment: Inhibition of human MDR1-dependent accumulation of calcein-AM expressed in MDCK2 cells at 20 uM; assay type: cell-based, MDCK-II; conditions: MDCK2 cells expressing human MDR1, probe calcein-AM
[15] = tested on: Homo sapiens; experiment: Effect on tenofovir disoproxil fumarate metabolism in ritonavir booster drug treated healthy human assessed as change in plasma Cmin of tenofovir at 1250 mg, po, BID co-administered with 300 mg once daily dose of tenofovir disoproxil fumarate; assay type: ADME, organism-based; conditions: in vivo
[16] = tested on: Homo sapiens; experiment: Effect on tenofovir disoproxil fumarate metabolism in ritonavir booster drug treated healthy human assessed as change in plasma Cmin of tenofovir at 300 mg, po, QD co-administered with 300 mg once daily dose of tenofovir disoproxil fumarate; assay type: ADME, organism-based; conditions: in vivo
[17] = tested on: Homo sapiens; experiment: Effect on tenofovir disoproxil fumarate metabolism in ritonavir booster drug treated healthy human assessed as change in plasma Cmax of tenofovir at 300 mg, po, QD co-administered with 300 mg once daily dose of tenofovir disoproxil fumarate; assay type: ADME, organism-based; conditions: in vivo
[18] = tested on: Homo sapiens; experiment: Effect on tenofovir disoproxil fumarate metabolism in ritonavir booster drug treated healthy human assessed as change in plasma AUC of tenofovir at 300 mg, po, QD co-administered with 300 mg once daily dose of tenofovir disoproxil fumarate; assay type: ADME, organism-based; conditions: in vivo
[19] = tested on: Homo sapiens; experiment: Effect on tenofovir disoproxil fumarate metabolism in ritonavir booster drug treated healthy human assessed as change in plasma Cmin of tenofovir at 1400 mg, po, BID co-administered with 300 mg once daily dose of tenofovir disoproxil fumarate; assay type: ADME, organism-based; conditions: in vivo
[20] = tested on: Homo sapiens; experiment: Effect on tenofovir disoproxil fumarate metabolism in ritonavir booster drug treated healthy human assessed as change in plasma Cmax of tenofovir at 700 mg, po, BID co-administered with 300 mg once daily dose of tenofovir disoproxil fumarate; assay type: ADME, organism-based; conditions: in vivo
[21] = tested on: Homo sapiens; experiment: Effect on tenofovir disoproxil fumarate metabolism in ritonavir booster drug treated healthy human assessed as change in plasma Cmax of tenofovir at 1400 mg, po, BID co-administered with 300 mg once daily dose of tenofovir disoproxil fumarate; assay type: ADME, organism-based; conditions: in vivo
[22] = tested on: Homo sapiens; experiment: Effect on tenofovir disoproxil fumarate metabolism in ritonavir booster drug treated healthy human assessed as change in plasma AUC of tenofovir at 1400 mg, po, BID co-administered with 300 mg once daily dose of tenofovir disoproxil fumarate; assay type: ADME, organism-based; conditions: in vivo
[23] = tested on: Caco-2; experiment: Increase in P-glycoprotein-mediated forward permeation of tenofovir disoproxil fumarate in human Caco-2 cells at 2 uM; assay type: cell-based
[24] = tested on: Homo sapiens; experiment: Effect on tenofovir disoproxil fumarate metabolism in ritonavir booster drug treated HIV infected patient assessed as change in plasma AUC of tenofovir at 400 mg, po, BID co-administered with 300 mg once daily dose of tenofovir disoproxil fumarate; assay type: ADME, organism-based; conditions: in vivo
[25] = tested on: Homo sapiens; experiment: Effect on tenofovir disoproxil fumarate metabolism in HIV infected patient assessed as change in plasma Cmin of tenofovir at 400 mg, po, BID co-administered with 300 mg once daily dose of tenofovir disoproxil fumarate; assay type: ADME, organism-based; conditions: in vivo
[26] = tested on: Homo sapiens; experiment: Effect on tenofovir disoproxil fumarate metabolism in HIV infected patient assessed as change in plasma Cmax of tenofovir at 400 mg, po, BID co-administered with 300 mg once daily dose of tenofovir disoproxil fumarate; assay type: ADME, organism-based; conditions: in vivo
[27] = tested on: Caco-2; experiment: Ratio of permeability from basolateral to apical side over apical to basolateral side in human Caco-2 cells at 1000 uM; assay type: ADME, cell-based; conditions: caco-2, 1000 µM
Outline: (§2)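 Confluent Caco-2 monolayers dosed with TDF (1–1,000 µM) on the apical or basolateral side at 37°C, 5% CO2. […] Efflux ratio = B-to-A Papp / A-to-B Papp. Two independent experiments in duplicate.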

[28] = tested on: Caco-2; experiment: Ratio of permeability from basolateral to apical side over apical to basolateral side in human Caco-2 cells at 1 uM; assay type: ADME, cell-based; conditions: caco-2, 1 µM; outline: as §2
[29] = species on record: Homo sapiens; experiment: Inhibition of esterase mediated-hydrolysis of tenofovir disoproxil fumarate in human intestinal sub cellular fraction S9 assessed as rate of tenofovir disoproxil fumarate degradation at 100 uM after 30 mins
Outline: (§3)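 Human intestinal S9 at 1 mg/ml protein; TDF 2 µM incubated with or without inhibitor (10, 50 or 100 µM) at 37°C in duplicate. Reactions were stopped at 30 and 60 min with 67% acetonitrile, protein removed by centrifugation, and TDF measured by LC/MS/MS. The degradation rate came from a single-exponential-decay fit.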

[30] = species on record: Homo sapiens; experiment: Inhibition of esterase mediated-hydrolysis of tenofovir disoproxil fumarate in human intestinal sub cellular fraction S9 assessed as rate of tenofovir disoproxil fumarate degradation at 50 uM after 30 mins; outline: as §3
[31] = species on record: Homo sapiens; experiment: Inhibition of esterase mediated-hydrolysis of tenofovir disoproxil fumarate in human intestinal sub cellular fraction S9 assessed as rate of tenofovir disoproxil fumarate degradation at 10 uM after 30 mins; outline: as §3
[32] = tested on: Caco-2; experiment: Increase in P-glycoprotein-mediated forward permeation of tenofovir disoproxil fumarate in human Caco-2 cells at 10 uM; assay type: cell-based

For `CC(C)(C)NC(=O)[C@@H]1C[C@@H]2CCCC[C@@H]2CN1C[C@@H](O)[C@H](Cc1ccccc1)NC(=O)[C@H](CC(N)=O)NC(=O)c1ccc2ccccc2n1`, the Activity [1] was 23%, the Activity [2] was “Active” and the Activity [3] was “Active”. The Activity [4] was 14%, the Activity [5] was “Dose-dependent effect” and the Activity [6] was 15%.

With `CC(C)CN(C[C@@H](O)[C@H](Cc1ccccc1)NC(=O)O[C@H]1CCOC1)S(=O)(=O)c1ccc(N)cc1` the Activity [3] was “Active” and the inhibition at 50 µM [7] was no more than 25%.

Compound `CC(C)CN(C[C@@H](O)[C@H](Cc1ccccc1)NC(=O)O[C@H]1CO[C@H]2OCC[C@H]21)S(=O)(=O)c1ccc(N)cc1` has an Activity [8] of 37%, an inhibition [3] of less than 40% and an Activity [9] of 22%. The IC50 [5] was greater than 100 µM, the activity at 50 µM ([7]; read-out: Activity) was 15% and the Activity [10] was 24%.

In the case of `CCC[C@@]1(CCc2ccccc2)CC(O)=C([C@H](CC)c2cccc(NS(=O)(=O)c3ccc(C(F)(F)F)cn3)c2)C(=O)O1`, the Activity [11] is reported as -23% and the Activity [12] is reported as -38%.

Compound `CC(C)(C)NC(=O)[C@@H]1CN(Cc2cccnc2)CCN1C[C@@H](O)C[C@@H](Cc1ccccc1)C(=O)N[C@H]1c2ccccc2C[C@H]1O.O` has an Activity [13] of 14%, an inhibition [3] of less than 40% and an inhibition at 50 µM [7] of no more than 25%.

For `Cc1c(O)cccc1C(=O)N[C@@H](CSc1ccccc1)[C@H](O)CN1C[C@H]2CCCC[C@H]2C[C@H]1C(=O)NC(C)(C)C`, the inhibition at 20 µM [14] was 50%, the Activity [3] was “Active” and the Activity [5] was “Dose-dependent effect”. The Activity [15] was 9%.

With `CC(C)c1nc(CN(C)C(=O)N[C@H](C(=O)N[C@@H](Cc2ccccc2)C[C@H](O)[C@H](Cc2ccccc2)NC(=O)OCc2cncs2)C(C)C)cs1` the Activity [2] was “Active” and the Activity [3] was “Active”.

With `COC(=O)N[C@H](C(=O)N[C@@H](Cc1ccccc1)[C@@H](O)CN(Cc1ccc(-c2ccccn2)cc1)NC(=O)[C@@H](NC(=O)OC)C(C)(C)C)C(C)(C)C` [ATAZANAVIR] the Activity [2] was “Active”, the Activity [16] was 29% and the Activity [3] was “Active”. For the same compound, the Activity [17] was 34%, the IC50 [5] was 67.8 µM and the Activity [5] was “Dose-dependent effect”. For the same compound, the Activity [18] was 37%.

For `Cc1nc(COc2ccc(C[C@H](NC(=O)O[C@H]3CO[C@H]4OCC[C@H]43)[C@H](O)CN(CC(C)C)S(=O)(=O)c3ccc4c(c3)OCO4)cc2)cs1` [BRECANAVIR], the inhibition at 20 µM [14] was 50%, the inhibition [3] was “Active” and the Activity [9] was 32%. For the same compound, the IC50 [5] was 24.1 µM, the Activity [5] was “Dose-dependent effect” and the Activity [10] was 24%.

Work on `CC(C)CN(C[C@@H](OP(=O)(O)O)[C@H](Cc1ccccc1)NC(=O)O[C@H]1CCOC1)S(=O)(=O)c1ccc(N)cc1` [FOSAMPRENAVIR] yielded an Activity [19] of -12%, an Activity [20] of -18% and an Activity [21] of -25%. For the same compound, the Activity [22] was -15%.

With `Cc1cccc(C)c1OCC(=O)N[C@@H](Cc1ccccc1)[C@@H](O)C[C@H](Cc1ccccc1)NC(=O)[C@H](C(C)C)N1CCCNC1=O` [LOPINAVIR] the inhibition at 20 µM [14] was 50%, the Activity [23] was 100% and the Activity [2] was “Active”. For the same compound, the Activity [3] was “Active”, the Activity [24] was 32% and the Activity [5] was “Dose-dependent effect”. For the same compound, the Activity [25] was 51% and the Activity [26] was 15%.

`CC(C)OC(=O)OCOP(=O)(CO[C@H](C)Cn1cnc2c(N)ncnc21)OCOC(=O)OC(C)C.O=C(O)/C=C/C(=O)O` [TENOFOVIR DISOPROXIL FUMARATE] was tested, and the Ratio [27] was 2.6, the Ratio [28] was 25 and the fold change (FC) [23] was 2.5. For the same compound, the Activity [29] was 0.012 min⁻¹, the Activity [30] was 0.016 min⁻¹ and the Activity [31] was 0.021 min⁻¹. For the same compound, the fold change (FC) [32] was 1.4.
